Results: ChEMBL document CHEMBL1157537 (J Med Chem, 2008)
Active and inactive are the calls of the source. The rule behind the calls is not given here.

What was measured:
[1] = biological target: T1, Mineralocorticoid receptor (Homo sapiens) (UniProt P08235); assay: Antagonist activity at human mineralocorticoid receptor relative to aldosterone; type: functional
T1 sequence (whole entry): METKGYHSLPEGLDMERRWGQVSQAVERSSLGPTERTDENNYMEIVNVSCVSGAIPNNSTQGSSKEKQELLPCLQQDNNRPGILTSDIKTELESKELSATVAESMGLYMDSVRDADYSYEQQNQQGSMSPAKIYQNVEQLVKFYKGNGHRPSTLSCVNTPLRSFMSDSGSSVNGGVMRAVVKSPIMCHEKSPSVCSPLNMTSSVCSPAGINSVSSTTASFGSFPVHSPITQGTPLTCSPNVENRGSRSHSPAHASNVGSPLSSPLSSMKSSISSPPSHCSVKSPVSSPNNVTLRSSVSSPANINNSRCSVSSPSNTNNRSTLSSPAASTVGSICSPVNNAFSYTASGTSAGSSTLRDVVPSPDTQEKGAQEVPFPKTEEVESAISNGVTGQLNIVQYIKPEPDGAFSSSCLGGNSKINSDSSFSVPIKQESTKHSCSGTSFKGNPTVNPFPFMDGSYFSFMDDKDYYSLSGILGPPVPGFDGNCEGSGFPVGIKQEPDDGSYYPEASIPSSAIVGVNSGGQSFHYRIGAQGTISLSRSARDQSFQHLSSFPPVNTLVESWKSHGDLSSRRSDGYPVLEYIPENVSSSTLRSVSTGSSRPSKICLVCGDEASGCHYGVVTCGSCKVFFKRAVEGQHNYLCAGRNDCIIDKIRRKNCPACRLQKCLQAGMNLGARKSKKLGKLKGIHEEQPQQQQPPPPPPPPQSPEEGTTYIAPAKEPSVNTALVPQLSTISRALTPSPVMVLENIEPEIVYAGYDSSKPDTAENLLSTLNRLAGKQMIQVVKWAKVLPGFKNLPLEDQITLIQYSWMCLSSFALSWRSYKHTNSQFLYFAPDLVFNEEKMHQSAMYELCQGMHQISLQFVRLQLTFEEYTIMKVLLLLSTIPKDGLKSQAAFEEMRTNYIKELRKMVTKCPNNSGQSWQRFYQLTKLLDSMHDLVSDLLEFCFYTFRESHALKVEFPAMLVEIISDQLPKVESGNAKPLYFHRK

Rattus norvegicus [2] = species on record: Rattus norvegicus; assay: Progestational activity in estrone-treated ovariectomized rat assessed as inhibition of medroxyprogesterone acetate-induced effect on vaginal epithelial thickness; type: functional, organism-based
Summary of the method: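 Antagonist mode of the estrone-treated ovariectomized rat multi-endpoint model: compound was combined with MPA plus estrone, with vehicle and estrone-only groups. Endpoints were uterine epithelial cell height, vaginal epithelial thickness and mammary alveolar bud proliferation.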

Rattus norvegicus [3] = species on record: Rattus norvegicus; assay: Progestational activity in estrone-treated ovariectomized rat assessed as effect on vaginal epithelial thickness; type: functional, organism-based
Summary of the method: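 Ovariectomized rats were treated with estrone, alone or combined with test progestin, and compared with vehicle and estrone-only groups. Endpoints were uterine epithelial cell height, vaginal epithelial thickness and mammary alveolar bud proliferation.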

Cynomolgus monkey = assay: Inhibition of ovulation in cynomolgus monkey assessed as reduction of progesterone level after 3 weeks; type: functional, organism-based; conditions: Macaca fascicularis
[4] = biological target: T2, Androgen receptor (Homo sapiens) (UniProt P10275); assay: Agonist activity at human androgen receptor relative to dihydrotestosterone; type: functional
T2 sequence (whole entry): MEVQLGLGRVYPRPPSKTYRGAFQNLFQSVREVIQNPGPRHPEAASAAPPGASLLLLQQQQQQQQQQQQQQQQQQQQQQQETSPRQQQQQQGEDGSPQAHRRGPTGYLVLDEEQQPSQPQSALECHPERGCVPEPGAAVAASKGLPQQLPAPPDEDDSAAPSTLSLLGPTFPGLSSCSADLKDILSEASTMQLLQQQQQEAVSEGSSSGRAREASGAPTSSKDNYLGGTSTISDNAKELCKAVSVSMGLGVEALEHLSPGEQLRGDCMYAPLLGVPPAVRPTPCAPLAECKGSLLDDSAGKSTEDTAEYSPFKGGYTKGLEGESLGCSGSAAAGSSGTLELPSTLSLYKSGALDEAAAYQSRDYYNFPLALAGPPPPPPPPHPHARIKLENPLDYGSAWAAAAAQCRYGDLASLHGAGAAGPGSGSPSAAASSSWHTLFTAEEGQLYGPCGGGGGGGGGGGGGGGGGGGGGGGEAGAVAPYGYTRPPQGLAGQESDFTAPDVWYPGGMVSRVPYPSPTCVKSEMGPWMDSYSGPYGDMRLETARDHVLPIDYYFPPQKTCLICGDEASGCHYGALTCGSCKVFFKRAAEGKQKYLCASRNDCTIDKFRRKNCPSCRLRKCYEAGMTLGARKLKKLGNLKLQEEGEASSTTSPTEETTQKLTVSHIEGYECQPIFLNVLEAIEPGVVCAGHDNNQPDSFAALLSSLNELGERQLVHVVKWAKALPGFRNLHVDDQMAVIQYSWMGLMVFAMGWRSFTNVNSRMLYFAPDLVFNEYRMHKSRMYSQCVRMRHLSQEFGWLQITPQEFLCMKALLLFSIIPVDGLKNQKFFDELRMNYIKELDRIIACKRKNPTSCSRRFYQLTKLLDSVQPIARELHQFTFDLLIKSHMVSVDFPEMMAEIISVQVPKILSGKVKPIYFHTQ

[5] = biological target: T3, Glucocorticoid receptor (Homo sapiens) (UniProt P04150); assay: Antagonist activity at human glucocorticoid receptor relative to Dexamethasone; type: functional
T3 sequence (whole entry): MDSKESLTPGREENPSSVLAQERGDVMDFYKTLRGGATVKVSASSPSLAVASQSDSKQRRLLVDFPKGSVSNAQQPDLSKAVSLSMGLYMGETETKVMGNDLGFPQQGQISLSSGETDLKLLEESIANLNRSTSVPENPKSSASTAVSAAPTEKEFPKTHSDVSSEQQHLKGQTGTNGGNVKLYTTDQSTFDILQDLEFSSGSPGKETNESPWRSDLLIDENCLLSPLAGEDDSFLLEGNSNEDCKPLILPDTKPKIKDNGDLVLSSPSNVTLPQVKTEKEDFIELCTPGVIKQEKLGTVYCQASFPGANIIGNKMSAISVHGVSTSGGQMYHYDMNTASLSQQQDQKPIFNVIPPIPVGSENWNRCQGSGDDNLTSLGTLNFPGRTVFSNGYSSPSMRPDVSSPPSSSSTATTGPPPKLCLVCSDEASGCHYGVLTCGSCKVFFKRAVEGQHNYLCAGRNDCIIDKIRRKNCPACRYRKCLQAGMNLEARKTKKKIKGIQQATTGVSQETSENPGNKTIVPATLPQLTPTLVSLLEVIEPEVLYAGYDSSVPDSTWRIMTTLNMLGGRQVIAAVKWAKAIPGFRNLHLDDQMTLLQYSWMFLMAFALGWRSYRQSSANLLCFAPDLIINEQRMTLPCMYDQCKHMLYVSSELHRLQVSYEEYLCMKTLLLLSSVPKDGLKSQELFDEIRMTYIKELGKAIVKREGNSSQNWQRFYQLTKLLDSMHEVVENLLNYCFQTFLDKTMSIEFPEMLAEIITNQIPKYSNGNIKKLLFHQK

Efficacy [1]: 93%
Efficacy [4]: 177%
Efficacy [5]: 92%
Structure (SMILES): CC1=C[C@@H]([C@@H]2Oc3c(F)cc(F)cc3-c3ccc4c(c32)C(C)=CC(C)(C)N4)CCC1 (stereo in doubt; (-)-5c)
Activity (Rattus norvegicus [2]): inactive
Activity (Rattus norvegicus [3]): Active
Activity (Cynomolgus monkey): Active
